From PubChem
Hits are enriched below; roughly 2% of the tested compounds scored in any of these assays.
Hep lipid drop: modulators of hepatic lipid droplet formation; AML12 mouse hepatocytes, oleate lipid droplets, BODIPY imaging; 0.4% of 240,000 active; inhibition, % at 6.5 µM;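 active = lipid droplet intensity inhibited by at least 50%, with more than 500 cells counted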
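Material – mouse AML12 hepatocyte cell line, fixed after treatment · Compound dosing – one dose, 6.5 µM compound · Times – compound with oleate, overnight · Measured by – Image-based BODIPY and DAPI two-channel analysis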
GRK2 aptamer HTS: human GRK2 inhibition via aptamer displacement. P25098. bead flow cytometry, FAM-aptamer displacement from GRK2. inhibition of aptamer binding, % at 10 µM. 0.59% of 330,000 active. AID 488847;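 active = inhibition of aptamer binding above 40%, roughly 3 SD of noise, on plates passing a quality check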;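 also: median bead fluorescence of bound FAM aptamer so fluorescent compounds give negative values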
Target sequence (P25098 whole entry, looked up): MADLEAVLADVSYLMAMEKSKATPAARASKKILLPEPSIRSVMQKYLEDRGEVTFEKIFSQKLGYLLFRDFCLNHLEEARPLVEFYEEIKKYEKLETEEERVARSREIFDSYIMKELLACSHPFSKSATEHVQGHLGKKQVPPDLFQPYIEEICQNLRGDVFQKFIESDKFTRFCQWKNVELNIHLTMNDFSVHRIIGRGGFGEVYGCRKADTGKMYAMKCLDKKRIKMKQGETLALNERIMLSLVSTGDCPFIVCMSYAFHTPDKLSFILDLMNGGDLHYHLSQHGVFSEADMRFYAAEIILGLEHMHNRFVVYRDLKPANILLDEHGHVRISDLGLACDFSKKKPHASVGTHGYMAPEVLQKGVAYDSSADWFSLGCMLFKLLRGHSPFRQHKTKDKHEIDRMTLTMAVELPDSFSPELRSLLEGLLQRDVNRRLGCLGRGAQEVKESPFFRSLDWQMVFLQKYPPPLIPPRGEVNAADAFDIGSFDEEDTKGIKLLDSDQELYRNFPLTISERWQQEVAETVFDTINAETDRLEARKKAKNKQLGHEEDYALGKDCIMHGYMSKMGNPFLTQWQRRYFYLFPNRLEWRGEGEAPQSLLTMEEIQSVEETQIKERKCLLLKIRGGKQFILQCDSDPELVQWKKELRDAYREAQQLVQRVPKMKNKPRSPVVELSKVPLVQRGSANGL
Arrestin-AP2 inh: inhibitors of human beta-arrestin and AP2 interaction; FITC-arrestin peptide / GST-AP2 beads, flow cytometry; AP2 beta2 appendage carries R879A mutation; inhibition, % at 10 µM; 0.31% of 340,000 active; AID 504490;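 active = inhibition above a set limit, near 3 SD of compounds lacking own fluorescence, cut at about 54% in these data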;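 also: plate controls were DMSO wells for no effect and 5 µM unlabelled arrestin peptide for full effect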
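Material – GST-tagged AP2 beta2-adaptin appendage (R879A) on 4 µm glutathione beads · Probe or stimulus – fluorescein-tagged arrestin peptide at 50 nM final · Timing – 12 min plus 1 h, RT · Detection – bead flow cytometry, FITC channel · Read-out basis – inhibition as reduced fluorescein signal on beads, percent · Medium – PBS plus Tween 20 (0.05%) and BSA (0.1%)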
B2AR ag: human beta-2 adrenergic receptor agonism by FAP. Am2.2-beta2AR cells, FAP receptor internalization, flow cytometry. response, % (concentration not given with the values). P07550. 0.43% of 340,000 active. AID 504454;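 active = response above a set limit, near 3 SD of response in nonfluorescent compounds, cut at about 42% in these data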
NTR1 ag: NTR1 (human) agonism. NTR1-U2OS beta-arrestin-GFP spot imaging, agonist mode. activation, % at 20 µM. 0.17% of 330,000 active. AID 493036;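 active = activation at or above 40% of the spot to cytoplasm intensity ratio, with at least 20 cells analyzed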;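 also: 0% = DMSO without peptide and 100% = 100 nM NTR1 peptide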
TAG inh: triacylglycerol accumulation inhibition; H9c2 cells, Nile Red lipid (TAG) fluorescence; cells loaded with 200 µM oleic acid; inhibition, % at 12.5 µM; 0.66% of 230,000 active;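 active = pattern-corrected inhibition of lipid staining of at least 50% with the nuclear-stain viability signal not falling by more than 50%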;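 also: 0% = DMSO wells and 100% = triacsin C control wells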
GRK2 CP1: confirmation of human GRK2 inhibitors displacing RNA aptamer; bead-bound GRK2, FAM-aptamer displacement, flow cytometry; 4% of 2,000 active; shares compounds with GRK2 aptamer HTS; AID 504451; aptamer displacement, % at 10 µM;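 active = aptamer displacement above 40%, near three times the noise of non-fluorescent compounds, on plates passing quality checks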;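 also: negative values mostly reflect intrinsic compound fluorescence rather than true enhancement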
Aptamer quench: quenches fluorescent RNA aptamer, GRK2 hit artifact | shares compounds with GRK2 aptamer HTS | 110 tested, under 10 active | Fluorescent RNA aptamer beads, quenching, flow cytometry; active compounds read high | AID 504521 | fluorescence change (kMESF span), kMESF (no concentration beside the values);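 active = compounds whose bead fluorescence drops by more than 37 kMESF across the dose range, marking them as dye quenchers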
FAM quench CP1: aptamer fluorescence quenching in GRK2 counter-screen; shares compounds with GRK2 aptamer HTS; Carboxyfluorescein RNA aptamer on beads, flow cytometry quenching; active compounds read low; fluorescence response (% of DMSO), % at 10 µM; 2,000 tested, under 10 active; AID 504580;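 active = compounds that quench the bead-bound fluorescent RNA probe, cutting fluorescence to under half of the solvent control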;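 also: counterscreen run without GRK2 so only probe quenching by compound is measured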
GRK2 CP2: confirmation of human GRK2 inhibitors binding RNA aptamer site. bead-bound GRK2, FAM-aptamer displacement, flow cytometry. inhibition of aptamer binding, % at 10 µM. AID 504782. shares compounds with GRK2 aptamer HTS. 360 tested, under 10 active;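 active = inhibition of aptamer binding above 40%, about triple the noise seen with nonglowing compounds, on plates passing quality control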;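 also: negative values mostly come from compounds that fluoresce themselves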
FAM quench SP: quenches fluorescent RNA aptamer, GRK2 hit artifact. shares compounds with GRK2 aptamer HTS. carboxyfluorescein RNA aptamer beads, flow cytometry quenching; active compounds read low. fluorescence response vs DMSO, % at 10 µM. 360 tested, under 10 active. AID 588494;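 active = response vs DMSO under 50%, meaning signal dropped by over half, treated as fluorescence quencher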;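 also: labelled aptamer on streptavidin beads without GRK2 as a quench counter-screen; 100% = bead fluorescence of DMSO wells and lower means quenching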
FAM quench PS1: counter-screen for GRK2 aptamer binding inhibitors: aptamer fluorescence quenching. shares compounds with GRK2 aptamer HTS. Bead-bound FAM RNA aptamer fluorescence quenching, flow cytometry; active compounds read low. fluorescence ratio to DMSO, % at 11.1 µM. 35 tested, under 10 active;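 active = compounds that dim the fluorescent label, raw bead signal shifting by over 33 units between lowest and highest dose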
* hit, by the source's call; . = not tested or not shown.

SMILES | Hep lipid drop | GRK2 aptamer HTS | Arrestin-AP2 inh | B2AR ag | NTR1 ag | TAG inh | GRK2 CP1 | FAM quench CP1 | others
CCCCNC(=O)CNC(=O)c1nn(-c2ccc(OC)cc2OC)c(=O)c2ccccc12 | . | 8 | 12 | -5 | -1 | . | 0 | 94
Cc1ccc(CCNC(=O)CCS(=O)(=O)c2ccc(Br)cc2)cc1 | 8 | 3 | -3 | 2 | -2 | 4 | 0 | 100 | Aptamer quench=9.3;FAM quench PS1=102
c1ccc(CSc2ccc(-c3ccc4c(c3)OCO4)nn2)cc1 | -3 | 1 | 8 | 2 | 8 | . | . | .
Cc1cc(O)ccc1N/C=C(\C#N)c1nc2ccccc2o1 | -24 | 3 | 6 | 4 | 19 | . | . | .
CN(Cc1ccccc1)C(=O)c1cccc(NC(=O)c2ccco2)c1 | 1 | 4 | -3 | -15 | 1 | . | 1 | 104
Cc1ccc2cc3c(nc2c1)N(c1ccccc1)CC3 | -36 | 0 | 39 | 0 | 3 | 13 | . | .
O=C(Nc1ccc(N2CCCC2)c(Cl)c1)c1cccnc1 | -6 | 60* | -3 | -2 | 0 | 14 | -14 | 37*
CC(Nc1cccc(C(=O)NC2CC2)c1)c1nnc(-c2ccccc2)o1 (configuration not stated) | . | 4 | -4 | -6 | 0 | -15 | 0 | 97
Cc1oc2c(c1C(=O)O)C(=O)c1ccccc1C2=O | 21 | 0 | -3 | 7 | -3 | -2 | . | .
Nc1nc(SCC(=O)N2N=C3/C(=C/c4ccco4)CCCC3C2c2ccco2)n[nH]1 (configuration not stated) | -3 | 0 | -3 | -4 | 3 | 9 | . | .
O=C(CCNC(=O)c1ccc([N+](=O)[O-])cc1)NCCC1=CCCCC1 | . | 1 | -1 | -4 | -1 | 1 | . | .
Cc1ccc(C(=O)Nc2ccc(N3CCN(C)CC3)cc2)c(Cl)c1 | -2 | 49* | 26 | -6 | 1 | . | -3 | 92
COc1ccc(OC(=O)c2cnc3n(c2=O)CCS3)cc1 | 1 | 3 | 5 | 5 | 2 | 10 | . | .
O=C(Nc1cccc(-c2nc3cccnc3s2)c1)c1cccnc1Cl | -15 | 3 | -12 | 37 | 3 | 9 | . | .
COc1cc(C)c2c(c1C=O)Oc1c(c(C)c(O)c3c1C(O)OC3=O)OC2=O (configuration not stated) | 14 | 66* | 26 | -5 | 1 | . | 14 | 92
CCCOc1ccc(OC(=O)Cc2ccc(OC)c(S(=O)(=O)N3CCOCC3)c2)cc1 | . | 100* | 8 | -7 | 2 | -2 | -7 | 100
O=C(O)CC/C(=N/NC(=O)CNC(=O)C(c1ccccc1)c1ccccc1)c1ccccc1 | 7 | 90* | 12 | -6 | 0 | -14 | 3 | 96
O=C(NC(=S)NCc1cccnc1)c1ccccc1 | 4 | 100* | -8 | -10 | 1 | . | . | . | GRK2 CP2=-35;FAM quench SP=101
CCc1nc2ccc(C(=O)N3CCN(c4ccccc4F)CC3)cc2nc1CC | 12 | 4 | 3 | -6 | 3 | . | . | .
COc1cc(CN2CCN(C(O)(c3ccccc3)c3ccccc3)CC2)cc(OC)c1OC | . | 1 | 25 | 10 | 1 | 19 | . | .
O=[N+]([O-])c1ccc(C2CN=C(Nc3ccccc3)S2)cc1 (configuration not stated) | 3 | 1 | 18 | 14 | 1 | -15 | . | .
Cc1ccc(C2=NN(C(=O)CCC(=O)O)C(c3cn(-c4ccccc4)nc3-c3ccc(C)cc3)C2)cc1 (configuration not stated) | 5 | 7 | 5 | 16 | 6 | -6 | 0 | 103
Cc1nn(-c2ccccc2)nc1C(=O)c1c(C)[nH]n(-c2ccccc2)c1=O | 2 | 0 | 10 | 20 | 0 | 0 | . | .
Cc1[nH]nc(Nc2ccccc2)c1[N+](=O)[O-] | . | 1 | 12 | -2 | 0 | 7 | . | .
CC(C)(O)C1CC[C@@](C)([C@@H]2CC[C@]3(C)[C@H]2[C@H](O)CC2[C@@]4(C)CCC(O)C(C)(C)C4C(OC4OC(CO)C(O)C(O)C4O[C@@H]4OCC(O)C(O)C4O)C[C@]23C)O1 (some centres not stated) | . | 0 | -1 | 0 | -3 | 19 | -2 | 100
SMILES | Hep lipid drop | GRK2 aptamer HTS | Arrestin-AP2 inh | B2AR ag | NTR1 ag | TAG inh | GRK2 CP1 | FAM quench CP1 | others
CS(=O)(=O)c1ccccc1C(=O)Nc1ccc(S(=O)(=O)N2CCCC2)cc1 | . | 4 | -9 | 0 | 2 | 2 | . | .
COc1ccc(C(=O)Nc2cccc(C(=O)NCc3ccco3)c2)cc1 | -4 | 0 | -14 | 5 | 0 | 8 | -1 | 96
O=C(C[n+]1cccc(C(=O)N/N=C/c2ccc(Br)cc2)c1)c1ccccc1 | . | 89* | 21 | 6 | 2 | -6 | -4 | 102
CCCS(=O)(=O)NC(=O)C1(C)CCCN(C(=O)c2c(C)noc2C)C1 (configuration not stated) | . | . | . | . | . | 3 | . | .
Cc1ccc(F)cc1CNC(=O)C1CCC(=O)N(C2CC2)C1 (configuration not stated) | -21 | 4 | -1 | -8 | -1 | -14 | . | .
S=c1[nH]nc([C@@H]2C[C@H]2c2ccccc2)n1-c1ccccc1Cl | 1 | 2 | 0 | -3 | 1 | 13 | . | .
Cc1cccn2c(NC(=O)c3cccs3)c(-c3ccccc3)nc12 | 9 | 0 | -7 | 7 | 2 | . | . | .
Cc1ccc(NS(=O)(=O)c2cc3c4c(cccc4c2)C(=O)NC3=O)cc1C | -8 | 5 | 8 | 6 | 0 | 4 | . | .
CCn1c(SCC(=O)O)nc2sc3c(c2c1=O)CCC3 | . | 35 | -8 | 0 | 2 | 12 | . | .
COc1ccc(NC(=O)CSc2nc3c(c(=O)n2-c2ccccc2OC)SCC3)cc1 | 18 | 5 | -4 | 8 | -2 | -1 | . | .
